Data taken from ChEMBL document CHEMBL2169846, “Design and synthesis of Pictet-Spengler condensation products that exhibit oncogenic-RAS synthetic lethality and induce non-apoptotic cell death” (Bioorg Med Chem Lett, 2012).
Activity calls are given as the source filed them. The rule behind the calls is not given here.

Tests used:
[1] = test system: BJeH; assay: Cytotoxicity against human BJeH cells expressing wild type RAS at 20 ug/mL after 48 hrs by alamar blue assay; type: functional, cell-based
[2] = test system: U2OS; assay: Cytotoxicity against human U2OS cells at 20 ug/mL after 48 hrs by alamar blue assay; type: functional, cell-based
[3] = test system: RKO; assay: Cytotoxicity against human RKO cells at 20 ug/mL after 48 hrs by alamar blue assay; type: functional, cell-based
In short: (§1)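 Each cell line exposed for 48 h to a 2-fold, 12-point dilution series beginning at 20 µg/mL. Viability by Alamar blue; LC50 derived from the curves.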

[4] = test system: HT-1080; assay: Cytotoxicity against human HT1080 cells at 20 ug/mL after 48 hrs by alamar blue assay; type: functional, cell-based; in short: as §1
[5] = test system: E3 ubiquitin-protein ligase Mdm2 (Homo sapiens), Q00987 [C464A]; assay: Inhibition of Mdm2 C464A mutant at 20 ug/mL after 2 hrs by cell-based luciferase assay
Sequence of E3 ubiquitin-protein ligase Mdm2 (Homo sapiens), Q00987 [C464A] (Q00987 whole entry C464A): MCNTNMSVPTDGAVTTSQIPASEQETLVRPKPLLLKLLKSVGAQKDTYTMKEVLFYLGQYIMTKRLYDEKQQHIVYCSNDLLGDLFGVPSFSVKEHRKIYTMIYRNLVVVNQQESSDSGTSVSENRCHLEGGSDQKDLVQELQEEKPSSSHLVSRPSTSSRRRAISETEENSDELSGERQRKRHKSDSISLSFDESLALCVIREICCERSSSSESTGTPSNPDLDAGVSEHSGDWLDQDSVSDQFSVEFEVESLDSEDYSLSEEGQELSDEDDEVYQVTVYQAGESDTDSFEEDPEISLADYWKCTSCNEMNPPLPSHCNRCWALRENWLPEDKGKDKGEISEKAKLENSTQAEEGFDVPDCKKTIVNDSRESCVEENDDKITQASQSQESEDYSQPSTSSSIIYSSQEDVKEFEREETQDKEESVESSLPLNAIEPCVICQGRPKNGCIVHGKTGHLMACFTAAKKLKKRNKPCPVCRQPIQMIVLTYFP

[6] = test system: BJeLR; assay: Cytotoxicity against human BJeLR cells expressing RAS G12V mutant at 20 ug/mL after 48 hrs by alamar blue assay; type: functional, cell-based
[7] = molecular target: E3 ubiquitin-protein ligase Mdm2 (Homo sapiens) (UniProt Q00987); assay: Inhibition of wild type Mdm2 at 20 ug/mL after 2 hrs by cell-based luciferase assay
Sequence of E3 ubiquitin-protein ligase Mdm2 (Homo sapiens) (Q00987 whole entry, looked up): as the sequence (Q00987 whole entry C464A) above, with A464C counted along it

[8] = test system: MCF7; assay: Cytotoxicity against human MCF7 cells at 20 ug/mL after 48 hrs by alamar blue assay; type: functional, cell-based; in short: as §1
[9] = test system: HT1299; assay: Cytotoxicity against human HT1299 cells at 20 ug/mL after 48 hrs by alamar blue assay; type: functional, cell-based; in short: as §1
[10] = Cytotoxicity against human BJeLR cells expressing RAS G12V mutant after 48 hrs by alamar blue assay; type: functional, cell-based; settings: for CC50: read-out: LC50 (the source's name)
[11] = Cytotoxicity against human BJeH cells expressing wild type RAS after 48 hrs by alamar blue assay; type: functional, cell-based; settings: for CC50: read-out: LC50 (the source's name)
[12] = test system: RKO; assay: Cytotoxicity against human RKO cells after 48 hrs by alamar blue assay; type: functional; settings: read-out: LC50 (the source's name)
[13] = test system: MCF7; assay: Cytotoxicity against human MCF7 cells after 48 hrs by alamar blue assay; type: functional; settings: MCF7, 48 h, read-out: LC50 (the source's name)
[14] = test system: HT-1080; assay: Cytotoxicity against human HT1080 cells after 48 hrs by alamar blue assay; type: functional; settings: HT-1080, 48 h, read-out: LC50 (the source's name)
[15] = test system: U2OS; assay: Cytotoxicity against human U2OS cells after 48 hrs by alamar blue assay; type: functional; settings: read-out: LC50 (the source's name)
[16] = Cytotoxicity against human HT1299 cells after 48 hrs by alamar blue assay; type: functional; settings: HT1299, 48 h, read-out: LC50 (the source's name)

SMILES | Activity [1] | Activity [2] | Activity [3] | Activity [4] | inhibition [5] | Activity [6] | inhibition [7] | Activity [8] | Activity [9] | CC50 [10] | CC50 [11] | CC50 [12] | CC50 [13] | CC50 [14] | CC50 [15] | CC50 [16] | EC50 [10] | EC50 [11]
CCCN1C(=O)C(CCC2NCCc3c2[nH]c2ccccc32)C(=O)N(CCC)C1=O (stereo not drawn) | inactive | inactive | inactive | inactive | inactive | inactive | inactive | inactive | inactive | – | – | – | – | – | – | – | – | –
CCOC(=O)C1c2c(c3ccccc3n2C)CCN1C(=O)OC(C)(C)C (stereo not drawn) | inactive | inactive | inactive | inactive | inactive | inactive | inactive | inactive | inactive | – | – | – | – | – | – | – | – | –
COC(OC)c1nccc2c1[nH]c1ccccc12 | – | inactive | inactive | inactive | inactive | – | inactive | inactive | inactive | 7.8 µM | 82.6 µM | – | – | – | – | – | – | –
CN1C(=O)C(Cc2nccc3c4ccccc4n(C(=O)OC(C)(C)C)c23)C(=O)N(C)C1=O | inactive | inactive | inactive | inactive | inactive | inactive | inactive | inactive | inactive | – | – | – | – | – | – | – | – | –
CC(CC1C(=O)N(C)C(=O)N(C)C1=O)C1NCCc2c1[nH]c1ccccc21 (stereo not drawn) | – | – | – | inactive | inactive | – | inactive | inactive | inactive | 54.3 µM | 54.3 µM | 54.3 µM | – | – | – | – | – | –
CN1C(=O)C(CCC2NCCc3c2[nH]c2ccccc32)C(=O)N(C)C1=O (stereo not drawn) | inactive | inactive | inactive | inactive | inactive | inactive | inactive | inactive | inactive | – | – | – | – | – | – | – | – | –
COC(OC)C1c2[nH]c3ccccc3c2CCN1Cc1ccccc1 (stereo not drawn) | inactive | – | – | – | inactive | inactive | inactive | – | inactive | – | – | 59.5 µM | 59.5 µM | 59.5 µM | 59.5 µM | – | – | –
CN1C(=O)C(Cc2nccc3c4ccccc4n(C)c23)C(=O)N(C)C1=O | inactive | – | – | – | inactive | inactive | inactive | – | – | – | – | 15.4 µM | 57.1 µM | 57.1 µM | 14.2 µM | 57.5 µM | – | –
COC(=O)N1CCc2c(n(C(=O)OC(C)(C)C)c3ccccc23)C1C(OC)OC (stereo not drawn) | inactive | – | inactive | inactive | inactive | inactive | inactive | inactive | inactive | – | – | – | – | – | 48.7 µM | – | – | –
CN1C(=O)C(c2nccc3c2[nH]c2ccccc23)C(=O)N(C)C1=O | inactive | inactive | inactive | inactive | inactive | inactive | inactive | inactive | inactive | – | – | – | – | – | – | – | – | –
CC(C)(C)OC(=O)N1CCc2c(n(C(=O)OC(C)(C)C)c3ccccc23)C1CC=O (stereo not drawn) | – | – | – | – | inactive | – | inactive | – | – | 23.4 µM | 48.3 µM | 7 µM | – | 15.2 µM | 10.3 µM | 11.8 µM | – | –
CCOC(=O)C(C)C1NCCc2c1[nH]c1ccccc21 (stereo not drawn) | – | inactive | inactive | inactive | inactive | – | inactive | inactive | inactive | 31.6 µM | 73.5 µM | – | – | – | – | – | – | –
CCOC(=O)C1c2c(c3ccccc3n2C(=O)OC(C)(C)C)CCN1C(=O)OC (stereo not drawn) | inactive | inactive | inactive | inactive | inactive | inactive | inactive | inactive | inactive | – | – | – | – | – | – | – | – | –
CCOC(=O)C1c2[nH]c3ccccc3c2CCN1Cc1ccccc1 (stereo not drawn) | inactive | inactive | inactive | inactive | inactive | inactive | inactive | inactive | inactive | – | – | – | – | – | – | – | – | –
O=Cc1nccc2c1[nH]c1ccccc12 | inactive | inactive | – | – | inactive | – | inactive | inactive | – | 32.4 µM | – | 11.1 µM | – | 67.5 µM | – | 67.5 µM | – | –
COC(OC)C1NCCc2c1[nH]c1ccccc21 (stereo not drawn) | inactive | inactive | inactive | inactive | inactive | – | inactive | inactive | inactive | 81.3 µM | – | – | – | – | – | – | – | –
CCOC(=O)C(C)C1c2c(c3ccccc3n2C(=O)OC(C)(C)C)CCN1C(=O)OC(C)(C)C (stereo not drawn) | inactive | – | – | – | inactive | inactive | inactive | – | – | – | – | 9.9 µM | 9.5 µM | 25.2 µM | 14.1 µM | 42.3 µM | – | –
CC(CC1C(=O)N(C)C(=O)N(C)C1=O)C1NCCc2c1n(C(=O)OC(C)(C)C)c1ccccc21 (stereo not drawn) | inactive | inactive | inactive | inactive | inactive | – | inactive | inactive | inactive | 42.7 µM | – | – | – | – | – | – | – | –
CC(C)(C)OC(=O)N1CCc2c(n(C(=O)OC(C)(C)C)c3ccccc23)C1CCO (stereo not drawn) | inactive | – | – | inactive | inactive | inactive | inactive | inactive | inactive | – | – | 49.7 µM | – | – | 49.7 µM | – | – | –
CCCN1C(=O)C(CC(C)C2NCCc3c2[nH]c2ccccc32)C(=O)N(CCC)C1=O (stereo not drawn) | inactive | inactive | inactive | inactive | inactive | inactive | inactive | inactive | inactive | – | – | – | – | – | – | – | – | –
CN1C(=O)C(Cc2nccc3c2[nH]c2ccccc23)C(=O)N(C)C1=O | inactive | inactive | inactive | inactive | inactive | inactive | inactive | inactive | inactive | – | – | – | – | – | – | – | – | –
COc1ccc(N(C(=O)CCl)C(C(=O)NCCc2ccccc2)c2cccs2)cc1Cl (stereo not drawn) | – | – | – | – | – | – | – | – | – | – | – | – | – | – | – | – | 0.025 µM | 0.58 µM
CCOC(=O)C1NCCc2c1[nH]c1ccccc21 (stereo not drawn) | – | – | inactive | – | inactive | – | inactive | inactive | inactive | 71.7 µM | 71.7 µM | – | – | 81.9 µM | 81.9 µM | – | – | –
CCOC(=O)C1c2[nH]c3ccccc3c2CCN1C(=O)OCc1ccccc1 (stereo not drawn) | – | – | – | – | inactive | – | inactive | – | – | 12.9 µM | 52.9 µM | 14.8 µM | – | – | 12.9 µM | 52.9 µM | – | –
CCOC(=O)C1c2[nH]c3ccccc3c2CCN1C(=O)OC (stereo not drawn) | inactive | inactive | inactive | inactive | inactive | inactive | inactive | inactive | inactive | – | – | – | – | – | – | – | – | –
COC(=O)CC1c2[nH]c3ccccc3c2CCN1Cc1ccccc1 (stereo not drawn) | inactive | inactive | inactive | inactive | inactive | – | inactive | inactive | inactive | 59.8 µM | – | – | – | – | – | – | – | –
